Key:
[1] = tested on: GST-tagged TRD domain of MECP2 (170–325 of NP_004983); test: Peptide SPOT array binding of ADD peptides to GST-TRD; settings: 25 nM GST-TRD; 1 h; ECL detection (anti-GST)
Procedure, shortened: (§1)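 The cellulose-bound peptide arrays included alanine-substituted variants. Purified protein was applied for 1 h. Detection used anti-GST (1:12,000) or anti-MBP (1:10,000) for 1 h, then HRP secondary for 1 h.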

[2] = tested on: ADD D529A/D530A/D531A triple mutant; test: Peptide SPOT array binding of TRD peptides to ADD triple mutant; design: species or system human; settings: 25 nM ADD mutant; 1 h; ECL detection
Procedure, shortened: as §1

[3] = tested on: GST-TRD (TRD domain of MECP2); test: GST-pulldown of MBP-ADD; format: binding; settings: 1 μg each protein; 25 mM Tris/HCl pH 8, 200 mM KCl; 1 h, 6°C; SDS-PAGE

Substance | TRD binding of ADD peptides on SPOT array [1] | further results
ADD 496–510: ADD surface peptide on SPOT array, WT sequence | showed TRD binding with the WT sequence | –
ADD 592–606: ADD surface peptide on SPOT array, WT sequence | showed TRD binding with the WT sequence | –
TRD residues 214–228: 15mer SPOT peptide, TRD residues E214‐T228, WT peptide (EKSPGKLLVKMPFQT) | – | binding of ADD D529A/D530A/D531A triple mutant to TRD peptide on SPOT array [2]: Binding was lost
ADD 522–536: ADD surface peptide on SPOT array, WT sequence | showed TRD binding with the WT sequence | –
MBP-ADD: ADD domain of DNMT3A (476–614 of Q9Y6K1) as maltose‐binding protein (MBP) fusion | – | pulldown of MBP-ADD by GST-TRD [3]: strong and specific pulldown

— PMC9798253 (Protein Science : A Publication of the Protein Society, 2023)
